From PubChem
Hits are enriched below; roughly 1.2% of the tested compounds scored in any of these assays.
Rce1 inh: yeast Rce1p protease inhibitors, primary screen, biochemical, fluorescence, cell-free homogeneous. yeast membranes, quenched prenylated peptide cleavage fluorescence. calls only. 290,000 tested, 0.27% active;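 active = fall in fluorescence gain of 50% or more versus controls, with final raw signal at or below 3038400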
proCasp3 act: activators of human procaspase-3 D3A mutant, primary screen, biochemical, absorbance, PC-3 D3A mutant, single concentration. Caspase-3 (Homo sapiens), P42574. 330,000 tested, 0.11% active. recombinant procaspase-3 D3A, Ac-DEVD-pNA absorbance 405 nm. activation, % at 8.5 µM;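 active = activation above the mean of all tested compounds plus 3 SD, cut at about 21% in these data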
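material = Procaspase-3 D3A mutant | probe or stimulus = Ac-DEVD-pNA | compound = single dose, 8.5 µM nominal compound, 0.8% DMSO | timing = 1 h preincubation, 2 h reaction | measured by = 405 nm absorbance of p-nitroaniline, reads at 0 and 120 min | benchmarks = DMSO-only low control, 5 µM PC-3 D3A high control | repeats = singlicate, each compound tested once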
GAA850 FXN act: FXN promoter activators, primary screen, cell-based, luciferase luminescence, HEK293 lucGAA850; HEK293 lucGAA850 FXN promoter luciferase reporter, 24 h; percent of 10 µM SAHA response; activation, % at 6 µM; 360,000 tested, 0.56% active; AID 540364, 2011;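 active = activation above the average of all compounds screened plus 3 SD, cutoff fixed separately per campaign, cut at about 7.5% in these data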
procasp7 counter: procaspase-7 activators, primary screen, counter-screen for procaspase-3 activator project, biochemical, absorbance, HTS, human; activation, % at 8.5 µM; recombinant procaspase-7, Ac-DEVD-pNA absorbance 405 nm; D23A/D198A/D206A triple mutant, cannot self-cleave; scale: DMSO 0, 5 µM enzyme 100; Caspase-7 (Homo sapiens), P55210; AID 463210, 2010; 330,000 tested, 0.093% active;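 active = percent activation above the screen-wide mean plus 3 SD, cut at about 25% in these data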
Target sequence (P55210 whole entry D23A/D198A/D206A): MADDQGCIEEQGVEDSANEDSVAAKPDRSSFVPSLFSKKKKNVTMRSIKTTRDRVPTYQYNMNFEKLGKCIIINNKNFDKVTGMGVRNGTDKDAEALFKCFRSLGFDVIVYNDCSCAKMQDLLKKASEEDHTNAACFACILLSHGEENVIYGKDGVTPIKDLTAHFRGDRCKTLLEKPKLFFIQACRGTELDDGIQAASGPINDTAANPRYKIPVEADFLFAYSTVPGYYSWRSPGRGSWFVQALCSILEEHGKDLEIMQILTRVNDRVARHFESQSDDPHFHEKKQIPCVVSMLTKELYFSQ
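Detection: p-Nitroaniline absorbance at 405 nm, read at 0 and 120 min; system: Uncleavable procaspase-7 mutant enzyme; evaluation: % activation from two-timepoint absorbance difference, scaled to controls; times: 1 h enzyme–compound preincubation and 2 h substrate reaction, both 25 °C; buffer or medium: Zinc-free HEPES pH 7.4 with 300 mM NaCl, 0.01% Triton X-100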
Hep lipid drop: inhibitors of hepatocyte lipid droplet formation, primary screen, imaging, high-throughput imaging, BODIPY stain; 240,000 tested, 0.4% active; AID 1656, 2009; AML12 mouse hepatocytes, oleate lipid droplets; inhibition, % at 6.5 µM;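 active = lipid droplet intensity inhibited by at least 50%, with more than 500 cells counted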
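System: AML12 hepatocytes (mouse). Probe or stimulus: oleic acid at 100 µM to induce lipid droplet formation. Times: overnight treatment with compound plus oleate. Detection: Image-based BODIPY and DAPI two-channel analysis. Evaluation: percent inhibition of filter-corrected integrated lipid droplet intensity per well.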
p-CIP stab down: p/CIP-EGFP fusion destabilizers, primary screen, fluorescence, F442A cells | Q05BA5 | 16 h | decrease of EGFP signal, % at 10 µM | 290,000 tested, 0.01% active | AID 1984, 2009;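 active = EGFP signal decrease of at least 30% at 10 µM or well 3 SD below plate mean, unless failing retest; inactive = the rest, including hits failing retest or dose response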
Hep lipid conf: hepatocyte lipid droplet accumulation inhibitors, confirmation, imaging, AML12 mouse hepatocytes, single concentration, high-content; shares compounds with Hep lipid drop; BODIPY lipid droplet imaging; droplets induced with 100 µM oleic acid; inhibition, % at 5.2 µM; 870 tested, 65% active;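 active = inhibition of lipid droplet metric at least 50%, with more than 300 cells in each of four replicates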
AML12 tox img: AML12 hepatocyte cytotoxicity, counter-screen for hepatic lipid droplet formation project, imaging, DAPI nuclear morphology imaging; 870 tested, 3% active; AML12 mouse hepatocytes; hits give high values; cells fed 100 µM oleate overnight; z-score at 5 µM; shares compounds with Hep lipid drop; in the data active = z-score above about 6.3;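 also: compound exposure lasted overnight at 37 °C before fixation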
AML12 tox ATP: AML12 hepatocyte cytotoxicity, confirmation, cytotoxicity control for hepatic lipid droplet formation project, cell-based, single concentration | shares compounds with Hep lipid drop | AML12 mouse hepatocyte viability, ATP luminescence; cells loaded with 100 µM oleic acid | cytotoxicity, % at 50 µM | 530 tested, under 10 active | AID 463219, 2010;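 active = cytotoxicity above 50% in each of four replicates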;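 also: compound exposure lasted overnight at 37 °C before the ATP read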
Numbers stand for hits; i = inactive; nt = no result shown.

SMILES | Rce1 inh | proCasp3 act | GAA850 FXN act | procasp7 counter | Hep lipid drop | p-CIP stab down | Hep lipid conf | AML12 tox img | AML12 tox ATP
COc1ccccc1/C=C/C(=O)N1CCN(S(=O)(=O)c2cccs2)CC1 | nt | i | i | i | nt | nt | nt | nt | nt
Cc1ccc(-c2cc(-c3c(C)nn(C)c(=O)c3N)[nH]n2)cc1 | i | i | i | i | 56 | i | 79 | i | nt
c1ccc2c(c1)CCCC2C1=NCCN1 (centres undefined) | i | i | i | i | 53 | i | i | i | nt
Cc1cc(NC(=O)c2sccc2C)n(-c2nc3ccccc3[nH]2)n1 | i | i | i | i | 60 | i | 83 | i | i
O=C(NC1CCCc2c1cnn2-c1ccc(F)cc1F)c1ccccn1 (centres undefined) | i | i | i | i | i | i | nt | nt | nt
O=C(Oc1cccc(/C=N/Nc2nc(Nc3ccccc3)nc(N3CCOCC3)n2)c1)c1ccco1 | i | i | i | i | 120 | i | i | 13 | nt
O=C(O)c1ccccc1NCc1cccnc1 | i | i | i | i | nt | nt | nt | nt | nt
CCOC(=O)C1CCN(C(=O)C2(NC(=O)Nc3ccccc3Cl)CCCCC2)CC1 | i | i | i | i | 73 | i | 101 | i | i
COc1ccc(-c2c(C)nn3c(-c4ccccc4)cc(C)nc23)cc1 | i | i | i | i | i | i | nt | nt | nt
COc1ccc(C)cc1S(=O)(=O)N1CCN(C(=O)c2ncoc2-c2ccccc2F)CC1 | i | i | i | i | i | i | nt | nt | nt
CCCc1nc2ccccc2c(C(=O)OC(C)C(=O)NCc2ccc3c(c2)OCO3)c1CC (centres undefined) | i | i | i | i | 84 | i | 103 | i | i
COc1ccc(F)cc1CN1CCN(c2ncnc3scc(-c4ccccc4)c23)CC1 | i | i | i | i | 56 | i | i | i | nt
Cc1cc(C)nc(NCCO)n1 | i | i | i | i | 81 | i | i | i | nt
CCN(C(=O)COC(=O)C1CCN(S(=O)(=O)c2c(Cl)cccc2Cl)CC1)C1CCCCC1 | nt | i | i | i | i | i | nt | nt | nt
O=C(/C=C/c1ccc(Cl)cc1)NC(=S)Nc1ccc(NC(=O)c2ccco2)cc1 | i | i | i | i | 56.9 | i | i | i | nt
Cc1ccc(C(=O)NCCNC(=O)c2ccc(C)nc2)cc1 | i | i | i | i | 56.1 | i | 90.9 | i | i
CCOC(=O)c1cc(NC(=O)N(C)C2CCCCC2)c(C)nc1C | i | i | i | i | 54 | i | 81 | i | i
O=C(O)Cc1cn(-c2ccccc2)nc1-c1ccccc1 | i | i | i | i | i | i | nt | nt | nt
CCC(NS(=O)(=O)c1ccc(OC)cc1)C(=O)NCCc1ccccc1 (centres undefined) | i | i | i | i | i | i | nt | nt | nt
COc1cc(Cn2c3ccc(NC(=O)CCc4ccc(O)cc4)cc3c(=O)n2C)ccc1F | nt | nt | i | nt | nt | nt | nt | nt | nt
Cc1cc(C)c(C(=O)NC2CCCc3c2cnn3-c2cccc(C)c2C)o1 (centres undefined) | i | i | i | i | 81.2 | i | 105.4 | i | i
